The source of these data is ChEMBL document CHEMBL1145453, “Abietane diterpenes from Salvia miltiorrhiza inhibit the activation of hypoxia-inducible factor-1” (J Nat Prod, 2007).

SMILES strings stand for the structures. Some results are limits rather than exact numbers.

In general, IC50 refers to the concentration that gives 50% inhibition.

Experiment [1] concerns the target T1, Hypoxia inducible factors; HIF-1-alpha, HIF-2-alpha (Homo sapiens, UniProt Q16665+Q99814). Kind of experiment: Inhibition of HIF1 activation in human AGS cells assessed as inhibition of hypoxia-induced luciferase expression after 16 hrs by reporter assay. It counts as cell-based. Summed up:
(§1)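 Cells transiently cotransfected with pGL3-HRE-luciferase (six HRE copies from human VEGF gene) plus pRL-CMV, plated at 5 × 10^4 cells/well, grown 48 h, then exposed to varied compound concentrations (up to 20 µM) for 16 h at 1% O2/94% N2/5% CO2, 37 °C. Dual-luciferase read-out, firefly normalized to Renilla; IC50 from mean ± SD of three experiments; 17-DMAG positive control.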

The target of experiment [2] is T1, Hypoxia inducible factors; HIF-1-alpha, HIF-2-alpha. The experiment is described as follows: Inhibition of HIF1 activation in human Hep3B cells assessed as inhibition of hypoxia-induced luciferase expression after 16 hrs by reporter assay. It counts as cell-based. Particulars: hep 3b2. Summed up: as §1
Experiment [3] relates to AGS. The experiment is described as follows: Viability of human AGS cells under normoxic conditions after 24 hrs by MTT assay. It counts as functional, cell-based. Summed up:
(§2)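 Cells seeded 5 × 10^4/well, settled 3 h at 37 °C, then exposed to a concentration range of compound under normoxia or hypoxia (1% O2) for 24 h. MTT (10 µL of 5 mg/mL stock) added for 4 h, formazan dissolved in DMSO, absorbance at 570 nm; LD50 derived, mean ± SD of three experiments.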

Experiment [4] can be described thus: Viability of human Hep3B cells under normoxic conditions after 24 hrs by MTT assay. It counts as functional, cell-based, Hep 3B2. Summed up: as §2
(In general: Tetrazolium dyes change colour on reduction, which living cells bring about.)

For experiment [5], the system named is AGS. The experiment is described as follows: Viability of human AGS cells under hypoxic conditions after 24 hrs by MTT assay. It counts as functional, cell-based. Summed up:
as §2

Experiment [6] in a line: Viability of human Hep3B cells under hypoxic conditions after 24 hrs by MTT assay. It counts as functional, cell-based, Hep 3B2. Summed up: as §2
The test system of experiment [7] is Hep 3B2. The experiment is described as follows: Inhibition of hypoxia-induced HIF1alpha accumulation in Hep3B cells. It counts as functional, cell-based. To be noted: Homo sapiens. Summed up: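 Hep3B cells plated at 1.5 × 10^5 cells per cm2, grown overnight at 37 °C, exposed to a range of concentrations for 1 h, then held 12 h hypoxic (1% O2, 94% N2, 5% CO2, 37 °C). HIF-1α was measured in total lysates (50 µg) by Western blot after 6% SDS-PAGE with rabbit anti-HIF-1α, with ECL detection. TOPO I served as loading control.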

The nature of experiment [8]: Suppression of hypoxia-induced VEGF mRNA expression in Hep3B cells after 1 hr by RT-PCR. It counts as functional, cell-based. Particulars: Homo sapiens; Hep 3B2; in the assay text read “after 16 hr” for “after 1 hr”. Summed up:
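Hep3B cells pretreated 1 h with graded compound concentrations, then held 16 h under hypoxia (1% O2, 94% N2, 5% CO2, 37 °C). Total RNA isolated and VEGF transcript detected by RT-PCR, product identity confirmed by sequencing.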

For experiment [9], the system named is Hep 3B2. The experiment is described as follows: Inhibition of hypoxia-induced secreted VEGF levels in Hep3B cells after 16 hr by ELISA. Particulars: Homo sapiens. In general terms: ELISA stands for enzyme-linked immunosorbent assay.

For the molecule `Cc1cccc2c3c(ccc12)C(=O)C(C(C)C)=CC3=O` [12-DEOXYTANSHINQUINONE B], the half-inhibitory concentration (IC50) in [1] is 15.1 µM; in experiment [2], 10.6 µM; with AGS [3] it was 21.6 µM; in experiment [4], more than 50 µM.

Turning to `CO[C@H]1/C=C\C=C(/C)C(=O)NC2=CC(=O)C(NCCN(C)C)=C(C[C@@H](C)C[C@H](OC)[C@H](O)[C@@H](C)/C=C(\C)[C@@H]1OC(N)=O)C2=O` [ALVESPIMYCIN], the half-maximal inhibitory concentration (IC50) was 0.036 µM in experiment [1], 0.061 µM in experiment [2] and more than 50 µM in experiment [4].

For `C[C@H]1COC2=C1C(=O)C(=O)c1c2ccc2c1CCCC2(C)C` [CRYPTOTANSHINONE], the IC50 in experiment [1] is 1.58 µM; in experiment [2], 1.36 µM; in the experiment on AGS [3] it was 13.5 µM; in the experiment with AGS [5] it was 10.2 µM; in [4], more than 30 µM; in [6], more than 30 µM.

Regarding `Cc1cccc2c3c(ccc12)C(=O)C(C(C)CO)=C(O)C3=O` (stereo unspecified) [DANSHENXINKUN A], the IC50 is more than 20 µM in [1], more than 20 µM in experiment [2], more than 50 µM with AGS [3] and more than 50 µM in experiment [4].

As for `Cc1cccc2c3c(ccc12)C(=O)C(=O)C1=C3OC[C@H]1C` [DIHYDROISOTANSHINONE II], the 50% inhibitory concentration (IC50) in experiment [1] is more than 20 µM; in experiment [2], more than 20 µM; in the experiment on AGS [3], more than 50 µM; in [4] it was more than 50 µM.

Turning to `Cc1cccc2c3c(ccc12)C1=C(C(=O)C3=O)[C@@H](C)CO1` [DIHYDROTANSHINONE I], the 50% inhibitory concentration (IC50) is 2.05 µM in experiment [1]; 2.29 µM in experiment [2]; more than 50 µM in the experiment with AGS [3]; 47.7 µM in the experiment with AGS [5]; more than 50 µM in [4]; more than 50 µM in experiment [6]. Besides, the half-inhibitory concentration (IC50) with Hep 3B2 [7] is 3.2 µM.

On to `COC(=O)[C@@]1(C)CCCc2c1ccc1c2C(=O)C(=O)c2c(C)coc2-1` [METHYL TANSHINONATE], for which the IC50 is 7.48 µM in experiment [1], 7.34 µM in experiment [2], more than 50 µM in the experiment with AGS [3] and more than 50 µM in [4].

In the case of `C[C@H](CO)C1=C(O)C(=O)c2c(ccc3c2CCCC3(C)C)C1=O` [NEOCRYPTOTANSHINONE], the 50% inhibitory concentration (IC50) in [1] is 12.7 µM; in experiment [2] it was more than 20 µM; in the experiment with AGS [3] it was more than 50 µM; in experiment [4], more than 50 µM.

Turning to `CC(C)C1=CC(=O)c2c(ccc3c2C=CCC3(C)C)C1=O` [SIBIRIQUINONE A], the half-maximal inhibitory concentration (IC50) was 0.34 µM in experiment [1]; 0.28 µM in [2]; 35.7 µM in the experiment on AGS [3]; 21.2 µM in the experiment with AGS [5]; more than 50 µM in [4]; more than 50 µM in experiment [6]. Besides, the IC50 came out at 0.4 µM in the experiment with Hep 3B2 [7] and 3.5 µM in the experiment on Hep 3B2 [9]. The Activity entry in experiment [8] was “Dose-dependent effect”.

With `CC(C)C1=CC(=O)c2c(ccc3c2CCCC3(C)C)C1=O` [SIBIRIQUINONE B], the half-maximal inhibitory concentration (IC50) in [1] was 3.36 µM; in experiment [2] it was 3.18 µM; with AGS [3], more than 50 µM; in the experiment with AGS [5], more than 50 µM; in experiment [4], more than 50 µM; in experiment [6], more than 50 µM.

For `Cc1coc2c1C(=O)C(=O)c1c-2ccc2c1CCCC2(C)C` [TANSHINONE IIA], the IC50 in experiment [1] is 7.53 µM; in [2], 6.18 µM; in the experiment on AGS [3], 10 µM; in the experiment with AGS [5], 6.8 µM; in experiment [4] it was more than 50 µM; in experiment [6], more than 50 µM.

For the molecule `Cc1coc2c1C(=O)C(=O)c1c-2ccc2c(C)cccc12` [TANSHINONE I], the half-maximal inhibitory concentration (IC50) in experiment [1] is 12.5 µM; in experiment [2] it was 8.51 µM; in the experiment with AGS [3], more than 50 µM; in experiment [4], more than 50 µM.
